# The entries come from a sample that favours hits as a whole.
# XiGFP reactiv: activators of inactive X chromosome reactivation, primary screen, imaging, XiGFP fibroblasts, GFP high-content imaging, set 2; XiGFP mouse fibroblasts, % GFP-positive cells imaging, 3 d; cells co-treated with 5-aza-dC sensitizer; scaled so ellipticine positive control = 100%; activation, % at 7.58 µM; 360,000 compounds, 0.055% hits;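 active = mean normalized replicate activation at least 10% and every replicate at or above 10%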
#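 System: XiGFP fibroblasts, SV40-immortalized. Medium: DMEM plus 5-aza-dC sensitizer. Doses: single point. Timing: 3 d treatment, 15 min room-temperature fixation. Control set: ellipticine 6 µM.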
# ABCB6 inh MLPCN: ABCB6 transporter inhibitors, primary screen, K562-ABCB6 cells, flow cytometry, MLPCN library | K562-ABCB6 porphyrin accumulation, 1 h; hits give low values | AID 602162, 2011 | fluorescence ratio to DMSO, % at 10 µM | 360,000 compounds, 0.19% hits;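 active = fluorescence ratio to DMSO below 75%, the collection mean minus 3 SD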;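 also: signal is porphyrin accumulated inside mitochondria; lower ratio means ABCB6 inhibition with less porphyrin fluorescence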
# Target sequence (Q9NP58 whole entry, looked up): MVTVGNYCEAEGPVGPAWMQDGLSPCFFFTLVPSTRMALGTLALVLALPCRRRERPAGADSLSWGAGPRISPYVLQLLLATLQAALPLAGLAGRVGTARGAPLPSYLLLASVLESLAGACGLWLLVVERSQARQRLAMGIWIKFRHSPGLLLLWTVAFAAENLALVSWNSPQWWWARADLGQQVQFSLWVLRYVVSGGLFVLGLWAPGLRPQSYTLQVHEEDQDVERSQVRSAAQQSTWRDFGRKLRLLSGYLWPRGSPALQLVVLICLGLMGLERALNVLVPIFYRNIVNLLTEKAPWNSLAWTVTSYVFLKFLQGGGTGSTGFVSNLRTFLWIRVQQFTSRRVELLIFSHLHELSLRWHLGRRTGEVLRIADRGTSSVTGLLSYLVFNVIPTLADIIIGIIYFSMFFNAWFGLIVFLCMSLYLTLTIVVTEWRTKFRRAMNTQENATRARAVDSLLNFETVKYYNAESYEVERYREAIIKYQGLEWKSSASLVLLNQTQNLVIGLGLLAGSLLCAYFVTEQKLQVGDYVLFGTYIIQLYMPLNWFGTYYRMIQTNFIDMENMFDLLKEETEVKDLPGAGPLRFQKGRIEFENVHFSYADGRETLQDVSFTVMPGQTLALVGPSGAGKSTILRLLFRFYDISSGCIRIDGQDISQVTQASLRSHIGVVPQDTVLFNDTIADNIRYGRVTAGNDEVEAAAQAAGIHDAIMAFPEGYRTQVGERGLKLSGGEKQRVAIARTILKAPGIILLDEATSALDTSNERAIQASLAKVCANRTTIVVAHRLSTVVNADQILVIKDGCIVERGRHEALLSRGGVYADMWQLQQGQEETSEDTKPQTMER
# Myeloid diff 2: induction of myeloid progenitor differentiation, primary screen, cell-based, flow cytometry, MLPCN library. AID 624256, 2012. calls only at 10 µM. 360,000 compounds, 1% hits. ER-HoxA9 myeloid progenitors, lysozyme-GFP differentiation;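 active = normalized GFP-positive differentiation at or above the plate's own cutoff, the solvent-only control mean plus 3 SD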;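 also: cells exposed to compound for four days before flow analysis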
# Myeloid diff CP1: inducers of myeloid progenitor differentiation, confirmation, cell-based, GFP/Mac1 flow cytometry, cherry pick 01; shares compounds with Myeloid diff 2; ER-HoxA9 myeloid progenitors, GFP/Mac1 double-positive flow; calls only; 2,300 compounds, 2% hits; AID 651706, 2012;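 active = share of green or green-and-red cells above 9 and 9% in run 1 or 4 and 3% in run 2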
# GFP autofluor: compound fluorescence in myeloid differentiation counter-screen; 2,300 compounds, 7.4% hits; AID 651707; ER-HoxA9 myeloid progenitors, no estrogen, GFP autofluorescence flow cytometry; vehicle wells 0%, positive control 100%; fluorescence response, % (test concentration not listed); shares compounds with Myeloid diff 2;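 active = over 5% cells positive for green fluorescent reporter, or over 2% positive for both it and APC stain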
# Numbers stand for hits; 0 = inactive; ? = inconclusive; - = no result given; + = active, no number; ! = not active in a repeat.
SMILES,XiGFP reactiv,ABCB6 inh MLPCN,Myeloid diff 2,Myeloid diff CP1,GFP autofluor
c1ccc(Cn2c(CSc3nnnn3-c3ccccc3)nc3ccccc32)cc1,-,0,0,0,0
Cc1cccc(N=CC=C2OC(C)(C)C(C)(C)O2)c1,0,0,+,0,0
COc1ccc2c(c1)C(=O)N1[C@H]3c4cc(C)ccc4OC[C@@H]3[C@H](c3ccccc3)[C@]1(C)C(=O)N2,0,0,+,0,0
CN1c2ccccc2C(C)(C)C12C=Cc1cc(O)ccc1O2 (stereo not given),-,0,+,0,53
CC(=O)Nc1ccc(N=NN2CCOCC2)cc1,0,0,0,0,0
COCC(=O)N1[C@@H](CO)[C@@H](c2ccccc2)C12CN(Cc1cccc(OC)c1)C2,0,-,-,-,-
Cc1ccc(S(=O)(=O)N(C)C[C@H]2Oc3c(cccc3N(C)C)C(=O)N([C@@H](C)CO)C[C@@H]2C)cc1,0,-,-,-,-
CCCn1nnc(NC(=O)c2cccc(Cl)c2)n1,-,0,0,-,-
COc1ccc(C(=O)C(C)[n+]2ccc(C)c3ccccc32)cc1[N+](=O)[O-] (stereo not given),0,0,+,0,0
C[C@@H]1CCCCO[C@H](CN(C)S(=O)(=O)c2ccc(Cl)cc2)[C@H](C)CN([C@H](C)CO)C(=O)c2cc(NC(=O)c3ccncc3)ccc2O1,0,-,-,-,-
CCCN1C(=O)/C(=C\C=C2/Sc3ccccc3N2CCO)SC1=S,0,0,+,0,6.5
COc1ccc(S(=O)(=O)N2CCCN(Cc3cccc(F)c3)CC2)cc1,-,0,0,0,0
CCN(CC)CCOc1cc2c(nn1)Oc1ccccc1N2C,-,0,0,0,0
CCOc1ccccc1NC(=O)Nc1cccc(NC(C)=O)c1,0,0,0,-,-
COc1cccc(N=CC=C2OC(C)(C)C(C)(C)O2)c1,0,0,0,-,-
C[C@@H]1CN([C@H](C)CO)C(=O)c2cc(C#Cc3cccnc3)cnc2O[C@H]1CN(C)S(=O)(=O)c1ccccc1F,0,-,-,-,-
CCOC(=O)Cc1csc(NS(C)(=O)=O)n1,-,0,0,0,0
O=C(c1ccc(Cn2cc([N+](=O)[O-])cn2)o1)N1N=C(C(F)F)CC1(O)C(F)F (stereo not given),-,0,0,-,-
COc1ccc(F)cc1C(=O)C1CCCN(C(=O)c2ccc(C(C)=O)s2)C1 (stereo not given),0,0,0,-,-
O=C(/C=C/c1ccccc1Cl)Nc1ccncc1,-,0,+,0,0
COc1cccc(CNCCc2c[nH]c3ccccc23)c1OCc1ccc(F)cc1,-,0,0,-,-
S=C(Nc1ccccn1)Nc1ccccc1Cl,0,0,0,-,-
CC(C)CC(=O)Nc1ccc(C(=O)NNC(=O)C(c2ccccc2)c2ccccc2)cc1,-,0,0,0,0
Nc1nc(SCc2ccc(Br)cc2)[nH]c(=O)c1-c1ccccc1,0,0,0,-,-
CO[C@H]1CN(C)C(=O)c2cc(NC(=O)C3CC3)ccc2OC[C@@H](C)N(C)C[C@H]1C,0,-,-,-,-
SMILES,XiGFP reactiv,ABCB6 inh MLPCN,Myeloid diff 2,Myeloid diff CP1,GFP autofluor
Cc1ccc(-n2c(SCC(=O)O)nc3sc4c(c3c2=O)CCCC4)cc1,0,0,0,-,-
CCN(CC)CCNC(=O)c1ccc(NC(=O)/C=C/c2ccc3ccccc3n2)cc1,0,0,+,0,0
C[C@@H]1CN([C@@H](C)CO)C(=O)Cc2cc(NC(=O)CCC(F)(F)F)ccc2O[C@H]1CN(C)C(=O)Nc1ccc(F)cc1,0,-,-,-,-
C[C@@H]1CN([C@H](C)CO)C(=O)c2cc(NS(C)(=O)=O)ccc2O[C@@H](C)CCCCO[C@@H]1CN(C)Cc1ccc(C(=O)O)cc1,0,-,-,-,-
CCNC(=O)C[C@H]1CC[C@H]2[C@@H](COC[C@@H](O)CN2C(=O)Nc2c(C)noc2C)O1,0,-,-,-,-
CC(C)NC(=O)N(C)C[C@H]1Oc2ncc(C#CCc3ccccc3)cc2C(=O)N([C@H](C)CO)C[C@H]1C,0,-,-,-,-
O=C(Nc1cccc2ccccc12)C1CCN(C(=O)Cc2ccccc2)CC1,-,0,-,0,0
O=C(Nc1ccc2c(c1)OCCO2)C(c1ccc(C(F)(F)F)cc1)n1c(=O)c(-c2cc3ccccc3[nH]2)nc2ccccc21 (stereo not given),0,-,0,-,-
CC1CC(C)CN(c2ncc3c(n2)CC(c2ccccc2Cl)CC3=O)C1 (stereo not given),-,0,0,-,-
CCOC(=O)c1c(C)c(C(=O)NCc2cccs2)c(C)n1C,-,0,0,0,0
CN1c2ccccc2Oc2nnc(Cl)cc21,0,0,0,-,-
Cc1ccc(S(=O)(=O)NCC[C@@H]2CC[C@H](NC(=O)c3cccc(F)c3)[C@@H](CO)O2)cc1,0,-,-,-,-
CO[C@@H]1CN(C)C(=O)c2cc(NC(=O)C3CCC3)ccc2OC[C@@H](C)N(Cc2nccs2)C[C@H]1C,0,-,-,-,-
O=C(Nc1cnc2ccccc2c1)N1CCOCC1,-,0,0,0,0
CO[C@H]1CN(C)C(=O)c2cc(NC(=O)Nc3ccccc3)ccc2OC[C@@H](C)N(C(=O)CC2CC2)C[C@@H]1C,0,-,-,-,-
CCC(=O)N1[C@H](CO)[C@H](c2ccc(-c3ccccc3OC)cc2)[C@H]1CNC(C)=O,0,-,-,-,-
Cc1ccc(C(=O)N2c3ccccc3Sc3ccccc32)cc1,0,0,0,-,-
CCCOc1ccc(C(=O)NC(=S)N2CCN(c3cc4c(cc3F)c(=O)c(C(=O)O)cn4CC)CC2)cc1,0,0,+,0,0
COc1cccc(-c2ccc([C@H]3[C@H]4CN(C(=O)C5CCC5)CC(=O)N4[C@H]3CO)cc2)c1,0,-,-,-,-
COc1ccc(Nc2nc3cc(C)ccc3cc2C#N)c(OC)c1,0,0,?,-,-
COc1ccc(CC(=O)Nc2ccc(S(=O)(=O)Nc3ncccn3)cc2)cc1,-,0,+,0,0
C[C@@H]1CCCCO[C@H](CN(C)Cc2ccncc2)[C@@H](C)CN([C@@H](C)CO)C(=O)c2cc(NC(=O)Nc3ccc(F)cc3)ccc2O1,0,-,-,-,-
O=C(Nc1ccc(S(=O)(=O)N2CCCC2)cc1)c1ccc(F)cc1,0,0,0,-,-
CC[C@H]1C/C=C\C[C@@H](c2ccc(F)cc2)NC(=O)CCC(=O)N1,0,-,-,-,-
C[C@H]1CCCCO[C@H](CN(C)S(=O)(=O)c2ccc(F)cc2)[C@@H](C)CN([C@@H](C)CO)C(=O)c2cc(NC(=O)Nc3ccc(F)cc3)ccc2O1,0,-,-,-,-
O=C(O)CCc1ccc(S(=O)(=O)N2CCOCC2)cc1,-,0,0,-,-
CC(C)c1cn(CC[C@H]2CC[C@H](NC(=O)C3CCOCC3)[C@H](CO)O2)nn1,0,-,-,-,-
CC(C)NC(=O)Nc1ccc2c(c1)C(=O)N([C@@H](C)CO)C[C@H](C)[C@@H](CN(C)CC1CCCCC1)OCCCC[C@@H](C)O2,0,-,-,-,-

# Bioassay records from PubChem.
